This is a sample that favours compounds with a hit; in the whole collection about 2.9% have one here.
Mot1-301 SUMO: blocks SUMOylation pathway, rescuing yeast Mot1-301 growth | S. cerevisiae Mot1-301 growth rescue, ATP luminescence, 38.5C; percent above DMSO median, 100 means doubled | growth rescue, % at 18.8 µM | 320,000 compounds, 1% hits;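 active = every valid replicate shows activation above 250% relative to neutral control wells; inactive = the rest, any valid replicate at or below 250%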
NALP1 inh: inhibitors of NALP1 inflammasome in yeast. 280,000 compounds, 0.61% hits. S. cerevisiae NALP1/ASC/caspase-1 growth, X-gal OD620, 72 h. inhibition, % at 10 µM; in the data active = inhibition mostly above about 24%, no sharp cut-off; inactive = mostly below about 32%
NLRP3 yeast inh: inhibitors of NALP3 inflammasome in yeast | 330,000 compounds, 0.39% hits | inhibition, % at 10 µM | Yeast reconstituted NLRP3/ASC/caspase-1, beta-gal luminescence, 24 h;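 active = inhibition of 50% or more; inactive = inhibition below 50%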
IMP-1 inh: inhibitors of Pseudomonas aeruginosa IMP-1 metallo-beta-lactamase; inhibition, % at 5.6 µM; 290,000 compounds, 0.45% hits; AID 1556; purified IMP-1, nitrocefin hydrolysis, epi-absorbance fluorescence;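 active = inhibition above the mean plus 3 SD of all compounds in the same screening run, cut at about 4.5% in these data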
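Test system: recombinant IMP-1 enzyme, purified / Medium: HEPES buffer pH 7.1 with ZnSO4 and Brij 35 / Doses: single dose, 5.6 µM / Times: 25 °C, 15 min preincubation, 25 min reaction / Detection: Epi-absorbance via hydrolysed-nitrocefin quenching of white-plate fluorescence, 480/530 nm, EDTA stop / Evaluation: percent inhibition from optical density relative to buffer-blank wells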
PolyA inhibitor: inhibitors of polyadenylation in S. cerevisiae; S. cerevisiae SKY197-pL101 polyadenylation reporter, beta-gal luminescence; efflux-impaired pdr1/pdr3 knockout yeast; score 100 = 6 SD above DMSO; activity score, % at 12 µM; 300,000 compounds, 0.02% hits; AID 1875;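 active = lowest replicate activity score at least 50, where 100 means six control SD above control mean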;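 also: yeast exposed to compound for 9 h at 30 °C; higher score means more reporter readthrough which indicates perturbed polyadenylation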
VIM-2 inh: blocks Pseudomonas aeruginosa VIM-2 metallo-beta-lactamase | purified VIM-2, nitrocefin hydrolysis, epi-absorbance fluorescence | inhibition, % at 5.6 µM | 290,000 compounds, 0.89% hits | AID 1527;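 active = inhibition above the mean of all tested compounds plus 3 SD, cutoff set per screening run, cut at about 7.5% in these data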;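 also: red hydrolysis product quenches plate fluorescence so inhibitors raise well fluorescence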
A number is an active result; . = inactive; ? = inconclusive; / = no result shown.

SMILES	Mot1-301 SUMO	NALP1 inh	NLRP3 yeast inh	IMP-1 inh	PolyA inhibitor	VIM-2 inh
CC(C)(C)NC(=O)CCN(/N=C/c1ccccc1)C1=NS(=O)(=O)c2ccccc21	.	.	.	.	.	.
CCCn1c(=O)c2sccc2n2c(CCCC(=O)NCc3cccnc3)nnc12	.	.	.	.	.	.
COc1ccccc1OCCNC(=O)CN1C(=O)NC2(CCCC2)C1=O	/	/	.	/	/	/
CC(=O)N1CCN(c2ccc(Nc3nc(C)nc4c3oc3ccccc34)cc2)CC1	.	/	.	/	.	/
Cc1sc2ncnc(-n3cnc4ccccc43)c2c1C	.	.	.	7.3	.	.
O=C(Nc1ccccc1)c1ccc(-c2ccc([N+](=O)[O-])cc2)o1	.	.	.	5.0	.	.
Cc1cccc(NC(=O)CNC(=O)Cc2ccc3c(c2)OCCO3)c1C	/	/	.	/	/	/
CCc1nc(Nc2cccc(O)c2)c2oc3ccccc3c2n1	.	.	.	.	.	.
CCN1CCCC1Cn1cnc2c([nH]c3cccc(Cl)c32)c1=O (stereo not drawn)	.	.	.	.	.	8.2
O=[N+]([O-])c1cc(S(=O)(=O)N2CCCCCC2)ccc1F	577.2	78.6	/	.	/	.
CC(=O)NC(Cc1ccc(F)c(F)c1)C(=O)NC1CCN(C(=O)c2ccc(Cl)cc2)CC1 (stereo not drawn)	.	31.8	.	.	.	.
O=C1CCCCCN1CP(=O)(O)CN1CCCCCC1=O	564	.	.	.	.	.
CCC(CO)[n+]1c(C)cc(/C=C2\Sc3ccccc3N2Cc2ccccc2)cc1C (stereo not drawn)	.	.	/	9.9	/	.
O=C(CCS(=O)(=O)c1ccc(Br)cc1)NCc1ccc(F)cc1	.	.	.	28	.	.
COc1ccc(OCc2nc(N)nc(Nc3ccccc3OC)n2)cc1	/	.	.	5.4	.	.
Cc1cc(C(=O)OCC(=O)N2CCN(C(=O)c3ccco3)CC2)c(C)n1-c1ccc(F)cc1	.	.	.	.	.	.
CNC(=S)NCC(O)c1ccc([N+](=O)[O-])cc1 (stereo not drawn)	.	.	.	.	.	.
COc1ccc(NC(=S)Nn2cnnc2)c(OC)c1	.	.	.	.	/	.
Cc1ccc2c(C(=O)CNc3nncs3)c(C)[nH]c2c1	.	.	.	.	.	.
Cc1cccc(N2C(=O)CC(Sc3ncn[nH]3)C2=O)c1 (stereo not drawn)	.	38	.	.	.	.
CCOCCOc1cccc(C(=O)NC(c2ccccc2)c2ccccc2)c1	.	.	.	.	.	.
CCN(CC)CCN(C(=O)C1=COCCO1)c1nc2c(OC)ccc(OC)c2s1	.	.	.	.	.	8.9
CCn1ncc(C(=O)Nc2cccc(Cl)c2)c1C	.	45	.	.	.	.
CC/C(=N\NS(C)(=O)=O)c1ccccc1	.	44	.	.	.	.
C=CCn1nnnc1SCC(=O)Nc1ccccc1C(=O)OC	.	.	.	.	.	.
SMILES	Mot1-301 SUMO	NALP1 inh	NLRP3 yeast inh	IMP-1 inh	PolyA inhibitor	VIM-2 inh
Cc1ccc2nc(/C(C#N)=C\c3ccc(N4CCOCC4)o3)[nH]c2c1	.	.	.	.	?	.
O=C(Nc1ccc(Cl)cc1)N1CCN(c2ccc3nnc(-c4ccc(F)cc4)n3n2)CC1	.	.	.	.	.	.
Cc1cc(C)c(S(=O)(=O)N2CCN(C(=O)C3COc4ccccc4O3)CC2)c(C)c1 (stereo not drawn)	.	/	.	/	/	/
O=C(Nc1cccc(S(=O)(=O)N2CCCC2)c1)c1cccc(OC(F)F)c1	353	/	.	/	.	/
COc1cc(C(=O)Oc2cc(C)cc(C)c2)cc(OC)c1OC	.	.	.	.	.	.
O=C(Nc1ccc(Br)cc1)c1cc(-c2cccs2)on1	.	.	.	11	.	.
C#CCOCCOCCOCCNc1nc(OC)nc(N2CCN(C(=O)[C@H](CCC(=O)O)n3cc(C(N)CO)nn3)CC2)n1 (stereo partly drawn)	.	/	.	/	/	/

Assay outcomes from PubChem BioAssay.
